# In ChEMBL document CHEMBL1275590, “Novel arylimidamides for treatment of visceral leishmaniasis” (Antimicrob Agents Chemother, 2010):
# Legend:
# [1] = system: Leishmania donovani; experiment: Antileishmanial activity against intracellular Leishmania donovani LV82 amastigotes; format: functional, organism-based
# Outline: (§1)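 CD-1 mouse peritoneal macrophages, 5 × 10^4 cells/well in RPMI 1640 + 10% heat-inactivated FBS, adhered overnight. Infected overnight with stationary-phase LV82 promastigotes (5:1 parasite:macrophage), 37°C, 5% CO2. Medium then replaced with compound or vehicle for 72 h at 37°C. Methanol-fixed, Giemsa-stained; % infected macrophages counted at ×1,000. IC50 by four-parameter logistic nonlinear regression.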
# [2] = system: Leishmania amazonensis; experiment: Antileishmanial activity against intracellular Leishmania amazonensis amastigotes; format: functional, organism-based
# [3] = system: Leishmania donovani; experiment: Antileishmanial activity against intracellular Leishmania donovani LV82 amastigotes infected in CD-1 mouse peritoneal macrophage; format: functional, organism-based; outline: as §1
# [4] = system: Leishmania major; experiment: Antileishmanial activity against intracellular Leishmania major amastigotes; format: functional, organism-based
# [5] = system: Leishmania donovani; experiment: Antileishmanial activity against Leishmania donovani axenic amastigotes; format: functional, organism-based
# [6] = Induction of mutagenicity in Salmonella serovar Typhimurium TA 100 assessed as number of revertant colonies at 5 ug by Ames assay; format: toxicity, Salmonella enterica subsp. enterica serovar Typhimurium; details: in vivo
# Outline: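 Plate incorporation method with TA100, with and without Aroclor 1254-induced rat liver S9 (10% vol/vol). Compound dissolved in sterile water, serially diluted; plates scored for revertant count and background lawn versus controls. Mutagen if mean revertants at least 2-fold over mean solvent control. Positive controls: 2-nitrofluorene and sodium azide without S9, 2-aminoanthracene with S9; water and DMSO vehicles.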
# [7] = system: Leishmania donovani; experiment: Antileishmanial activity against Leishmania donovani WR378 infected in golden Syrian hamster assessed as reduction in liver parasitemia at 30 mg/kg/day, po administered for five days; format: functional; details: 120 h
# Outline: (§2)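 11-day golden hamster VL model adapted from an 8-day method, using L. donovani WR378 metacyclic promastigotes. Dosing was oral, once daily for 5 days. Animals were euthanized on day 11 post-infection. Liver, spleen and femoral bone marrow (flushed with Schneider's medium) were harvested.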
# [8] = system: Leishmania donovani; experiment: Antileishmanial activity against Leishmania donovani WR378 infected in golden Syrian hamster assessed as reduction in spleen parasitemia at 30 mg/kg/day, po administered for five days; format: functional; details: 120 h; outline: as §2
# [9] = system: Leishmania donovani; experiment: Antileishmanial activity against Leishmania donovani WR378 infected in golden Syrian hamster assessed as reduction in bone marrow parasitemia at 30 mg/kg/day, po administered for five days; format: functional; details: 120 h; outline: as §2
# [10] = Induction of mutagenicity in Salmonella serovar Typhimurium TA 98 assessed as number of revertant colonies at 5 ug by Ames assay; format: toxicity, Salmonella enterica subsp. enterica serovar Typhimurium; details: in vivo
# Outline: (§3)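 Ames plate incorporation with S. Typhimurium TA98 and TA100, with or without Aroclor 1254-induced rat liver S9 (10% vol/vol). Compound was dissolved in sterile water and serially diluted to 1–500 μg/plate. Positive controls were 2-nitrofluorene and sodium azide without S9, and 2-aminoanthracene with S9; sterile water and DMSO served as vehicles. Revertant colonies and background lawn were scored. A mutagen was defined as a mean revertant count at least 2-fold over solvent control. Single experiment.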
# [11] = Induction of mutagenicity in Salmonella serovar Typhimurium TA 98 assessed as number of revertant colonies at 2 ug by Ames assay in presence of Aroclor 1254-induced rat liver S9 metabolic activation system; format: toxicity, subcellular, Salmonella enterica subsp. enterica serovar Typhimurium; outline: as §3
# [12] = Induction of mutagenicity in Salmonella serovar Typhimurium TA 100 assessed as number of revertant colonies at 2 ug by Ames assay in presence of Aroclor 1254-induced rat liver S9 metabolic activation system; format: toxicity, subcellular, Salmonella enterica subsp. enterica serovar Typhimurium; outline: as §3
Compound,IC50 [1] [µM],IC50 [2] [µM],IC50 [3] [µM],IC50 [4] [µM],IC50 [5] [µM],further results
N=C(N)c1ccc(OCCCCCOc2ccc(C(=N)N)cc2)cc1 [PENTAMIDINE],> 50,0.83,14,–,–,–
NC[C@@H]1O[C@H](O[C@H]2[C@@H](O)[C@H](O[C@@H]3[C@@H](O)[C@H](N)C[C@H](N)[C@H]3O[C@H]3O[C@H](CO)[C@@H](O)[C@H](O)[C@H]3N)O[C@@H]2CO)[C@H](N)[C@@H](O)[C@@H]1O [PAROMOMYCIN],> 50,19,> 100,25,> 50,–
C[C@@H]1[C@H](O)[C@@H](C)/C=C/C=C/C=C/C=C/C=C/C=C/C=C/[C@H](O[C@@H]2O[C@H](C)[C@@H](O)[C@H](N)[C@@H]2O)C[C@@H]2O[C@](O)(C[C@@H](O)C[C@@H](O)[C@H](O)CC[C@@H](O)C[C@@H](O)CC(=O)O[C@H]1C)C[C@H](O)[C@H]2C(=O)O [AMPHOTERICIN B],0.066,0.14,8.2,0.21,0.098,–
[N-]=[N+]=[N-].[Na+] [SODIUM AZIDE],–,–,–,–,–,Activity [6]: 1882
CCCCCCCCCCCCCCCCOP(=O)([O-])OCC[N+](C)(C)C [MILTEFOSINE],2.7,–,24,25,8.5,inhibition in vivo at 30 mg/kg/day [7]: 88%; inhibition in vivo at 30 mg/kg/day [8]: 79%; inhibition in vivo at 30 mg/kg/day [9]: 91%
O=[N+]([O-])c1ccc2c(c1)Cc1ccccc1-2 [2-NITROFLUORENE],–,–,–,–,–,Activity [10]: 1573
Nc1ccc2cc3ccccc3cc2c1 [2-AMINOANTHRACENE],–,–,–,–,–,Activity [11]: 2744; Activity [12]: 2563
